{"source": "ChEMBL document CHEMBL1123956", "about": "“Nitrosoureido nucleosides as potential inhibitors of nucleotide biosynthesis” (J Med Chem, 1988)", "key": {"[1]": {"tested_on": "HEp-2", "assay": "Inhibition of colony formation of H.Ep-2 cells", "type": "functional, cell-based", "conditions": "Homo sapiens, read-out: I50", "method_in_brief": "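H.Ep.-2 cells exposed to drug over a 12-day period. Colony formation was scored against untreated controls, and I50 was taken as the concentration giving 50% inhibition.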"}, "[2]": {"assay": "(§1) Half life was measured at pH 7", "type": "ADME", "method_in_brief": "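Stability in pH 7 buffer, followed by HPLC; reported as half-life. The method is taken from an earlier paper.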"}, "[3]": {"tested_on": "L1210", "assay": "Inhibition of proliferation of L1210 cells", "type": "functional, cell-based", "conditions": "Mus musculus, read-out: I50", "method_in_brief": "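L1210 cells in suspension culture with drug for 48 h. I50 was the concentration giving 50% inhibition of proliferation relative to controls.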"}, "[4]": {"tested_on": "Mus musculus", "assay": "Percent increase in life span of p388 leukemia induced mice was determined at a dose of 200 mg/kg upon ip administration on days 1-5", "type": "functional", "conditions": "route intraperitoneal", "method_in_brief": "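Mice implanted with 10⁶ P388 leukemia cells were dosed intraperitoneally once daily on days 1-5 after implant. Activity is expressed as % increase in life span, and 30-day survivors were recorded.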"}, "[5]": {"assay": "as §1", "type": "ADME", "method_in_brief": "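Stability in pH 7 buffer, with decomposition followed by HPLC and the half-life taken from it.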", "remark": "listed apart in the source"}, "[6]": {"tested_on": "L1210", "assay": "Number of cells present measured with the Coulter counter at 25 uM conc.", "type": "functional, Mus musculus", "method_in_brief": "(§2)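 L1210 suspension cultures with agent for 30 min or 18 h, then a further 4 h with radiolabelled precursor. Cells were counted by Coulter counter and expressed as R, the count relative to the initial cell number (R = 1.0). R < 1.0 means a fall below the starting number; R > 1.0 means proliferation.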"}, "[7]": {"tested_on": "L1210", "assay": "percent synthesis of RNA in L1210 cells when incubated with compound for 18 hr using […] as radioligand at 50 uM conc.", "type": "functional, Mus musculus", "method_in_brief": "(§3)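 RNA synthesis in L1210 suspension cultures preincubated with agent for 30 min or 18 h. [5-3H]Urd was then added, and incorporation into RNA was sampled hourly over 4 h. Values are 4-h incorporation as % of untreated control.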"}, "[8]": {"tested_on": "L1210", "assay": "percent synthesis of DNA in L1210 cells when incubated with the compound for 30 min using […] as radioligand at 50 uM conc.", "type": "functional, Mus musculus", "method_in_brief": "(§4)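 DNA synthesis in L1210 suspension cultures preincubated with agent for 30 min or 18 h. [3H]dThd was then added to the medium, and incorporation into DNA was sampled at 1-h intervals over 4 h. Values are for the 4-h labelling period, as % of untreated control.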"}, "[9]": {"tested_on": "L1210", "assay": "percent synthesis of RNA in L1210 cells when incubated with compound for 30 min using [3H]dThd as radioligand at 50 uM conc.", "type": "functional, Mus musculus", "conditions": "in the assay text read “[5-3H]Urd” for “[3H]dThd”", "method_in_brief": "as §3"}, "[10]": {"tested_on": "L1210", "assay": "percent synthesis of RNA in L1210 cells when incubated with compound for 30 min using […] as radioligand at 100 uM conc.", "type": "functional, Mus musculus", "method_in_brief": "as §3"}, "[11]": {"tested_on": "L1210", "assay": "Size distribution of cells at 50 uM conc.", "type": "functional, Mus musculus", "method_in_brief": "(§5)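 L1210 suspension cultures with agent for 30 min or 18 h, then a 4-h labelling period. Size distribution was measured on a Model ZH Coulter Counter. The value is the instrument setting at the peak of cell size; higher settings mean larger cells.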"}, "[12]": {"tested_on": "L1210", "assay": "Size distribution of cells at 100 uM conc.", "type": "functional, Mus musculus", "method_in_brief": "as §5"}, "[13]": {"tested_on": "L1210", "assay": "percent synthesis of DNA in L1210 cells when incubated with the compound for 18 h using […] as radioligand at 25 uM conc.", "type": "functional, Mus musculus", "method_in_brief": "as §4"}, "[14]": {"tested_on": "L1210", "assay": "percent synthesis of protein in L1210 cells when incubated with the compound for 18 h uusing [3H]L-Leu as radioligand at 50 uM conc.", "type": "functional, Mus musculus", "method_in_brief": "(§6)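 Protein synthesis in L1210 suspension cultures preincubated with agent for 30 min or 18 h. [4,5-3H]-L-leucine was then added, and incorporation into protein was sampled hourly over 4 h. Values are 4-h incorporation as % of untreated control.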"}, "[15]": {"tested_on": "L1210", "assay": "Number of cells present measured with the Coulter counter at 100 uM conc.", "type": "functional, Mus musculus", "method_in_brief": "as §2"}, "[16]": {"tested_on": "L1210", "assay": "Number of cells present measured with the Coulter counter at 50 uM conc.", "type": "functional, Mus musculus", "method_in_brief": "as §2"}, "[17]": {"tested_on": "L1210", "assay": "Size distribution of cells at 25 uM conc.", "type": "functional, Mus musculus", "method_in_brief": "as §5"}, "[18]": {"tested_on": "L1210", "assay": "percent synthesis of protein in L1210 cells when incubated with the compound for 30 min using [3H]L-Leu as radioligand at 50 uM conc.", "type": "functional, Mus musculus", "method_in_brief": "as §6"}, "[19]": {"tested_on": "L1210", "assay": "percent synthesis of DNA in L1210 cells when incubated with the compound for 18 h using […] as radioligand at 50 uM conc.", "type": "functional, Mus musculus", "method_in_brief": "as §4"}, "[20]": {"tested_on": "L1210", "assay": "percent synthesis of RNA in L1210 cells when incubated with compound for 18 hr using […] as radioligand at 25 uM conc.", "type": "functional, Mus musculus", "method_in_brief": "as §3"}, "[21]": {"tested_on": "L1210", "assay": "percent synthesis of DNA in L1210 cells when incubated with the compound for 30 min using […] as radioligand at 100 uM conc.", "type": "functional, Mus musculus", "method_in_brief": "as §4"}}, "note": "pIC50: −log10 of the molar value. Where “and” joins values, the source holds several entries; their conditions need not be identical. Equal entries are not always repeated."}
{"smiles": "CCN(N=O)C(=O)NCC1OC(n2cc(C)c(=O)[nH]c2=O)CC1O", "note": "(stereo unspecified)", "values": [{"measurement": "pIC50", "setting": "[1]", "value": "< 4.06"}, {"measurement": "half-life", "setting": "[2]", "value": 1140, "unit": "min"}, {"measurement": "pIC50", "setting": "[3]", "value": "< 4.06"}, {"measurement": "ILS at 200 mg/kg", "setting": "[4]", "value": 0, "unit": "%"}]}
{"smiles": "Cc1cn(C2CC(O)C(C(=O)Nc3ccc(NC(=O)N(C)N=O)cc3)O2)c(=O)[nH]c1=O", "note": "(stereo unspecified)", "values": [{"measurement": "pIC50", "setting": "[1]", "value": 4.34}, {"measurement": "half-life", "setting": "[2]", "value": 24, "unit": "min"}, {"measurement": "pIC50", "setting": "[3]", "value": "< 4.05"}, {"measurement": "ILS at 200 mg/kg", "setting": "[4]", "value": 79, "unit": "%"}]}
{"smiles": "O=NN(CCCl)C(=O)N[C@H]1C(O)O[C@H](CO)[C@@H](O)[C@@H]1O", "note": "(stereo partly specified) [CHLOROZOTOCIN]", "values": [{"measurement": "T1/2", "setting": "[5]", "value": 52.5, "unit": "min"}]}
{"smiles": "O=NN(CCCl)C(=O)NC1CCCCC1", "note": "[LOMUSTINE]", "values": [{"measurement": "Cell no", "setting": "[6]", "value": "1.02 and 0.48"}, {"measurement": "Control", "setting": "[7]", "value": 393, "unit": "%"}, {"measurement": "Control", "setting": "[8]", "value": 75, "unit": "%"}, {"measurement": "Control", "setting": "[9]", "value": 121, "unit": "%"}, {"measurement": "Control", "setting": "[10]", "value": "101% and 246%"}, {"measurement": "Cell size", "setting": "[11]", "value": "62.5 and 90"}, {"measurement": "Cell size", "setting": "[12]", "value": "65 and 85"}, {"measurement": "Control", "setting": "[13]", "value": "88% and 139%"}, {"measurement": "Control", "setting": "[14]", "value": 584, "unit": "%"}, {"measurement": "Cell no", "setting": "[15]", "value": "1 and 0.42"}, {"measurement": "Cell no", "setting": "[16]", "value": "1 and 0.53"}, {"measurement": "Cell size", "setting": "[17]", "value": "67.5 and 90"}, {"measurement": "Control", "setting": "[18]", "value": 79, "unit": "%"}, {"measurement": "Control", "setting": "[19]", "value": 143, "unit": "%"}, {"measurement": "Control", "setting": "[20]", "value": "106% and 282%"}, {"measurement": "Control", "setting": "[21]", "value": "46% and 131%"}]}
{"smiles": "CN(N=O)C(N)=O", "note": "[N-METHYL-N-NITROSUREA]", "values": [{"measurement": "T1/2", "setting": "[5]", "value": 52.5, "unit": "min"}]}
